According to article PMC11482939 (bioRxiv, 2025):
Entries after “also recorded” stand apart in the source; their conditions may differ. Where two headings read alike, the source gives them in different places.

Assays:
[1] = test system: UM cell lines (MP41, MP38, MP46); test: Concentration-response cell viability, UM cell lines overall; assay type: cell-based, human; conditions: 72 h
[2] = test system: WS1 fibroblast cell line; test: Viability assay on non-cancerous fibroblasts; assay type: cell-based; conditions: for IC50: Fibroblast, read-out: fibroblast IC50; for fold higher IC50 / lower toxicity for non-cancerous cells than for UM cells: WS1 fibroblast IC50 vs UM IC50
How it was run: (§1)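 Cells treated 72 h with a 10-point 1:3 dilution series from nominal 10 μM top (one compound started at 300 nM), n = 4. Viability read by CellTiter-Glo ATP luminescence and normalized to 0.1% DMSO controls. IC50 and % viability derived by four-parameter log(inhibitor) vs. response fit with variable slope.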

[3] = test system: MP41 and MP38 cells; test: HDAC3 / HDAC8 inhibitor concentration-response testing; assay type: cell-based, human; conditions: alone or in combination
How it was run: as §1

[4] = test system: MP41 metastatic UM xenograft; test: Metastatic UM xenograft mouse model; assay type: in vivo, NSG mice; conditions: for survival in comparison with the vehicle group: log-rank test, p > 0.10
How it was run: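 Female NSG mice, 16 weeks old, given 1 × 10^5 FACS-sorted RFP-luciferase-transduced MP41 cells via tail vein; n = 10 per group, randomized. From day 7, test compound dosed at 2 mg/kg IP weekly. Weekly IVIS imaging 10 min after 150 mg/kg IP d-luciferin. Endpoint was >20% weight loss or health decline; organs imaged ex vivo; survival compared by log-rank.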

[5] = test system: MP41 cells extracted from mouse liver metastases; test: Ex vivo resistance testing of UM cells from mouse liver metastases; assay type: cell-based, human; conditions: relative to cells from vehicle group
How it was run: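 Liver tissue from treated and vehicle mice minced and digested overnight at 4°C in D-MEM with 400 U/mL type IV collagenase and 0.5 μg/mL amphotericin B. Cells grown in UM medium, confirmed as MP41 by RFP fluorescence, then given 10-point 1:3 dilution series for 72 h. Viability read by CellTiter-Glo ATP luminescence relative to 0.1% DMSO.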

[6] = test system: UM cells; test: Synergy testing of romidepsin and quisinostat with other hit compounds; assay type: cell-based, human; conditions: plus EC20 of other candidate compound
[7] = test system: UM cell lines, including UMM66 cells; test: Romidepsin from two sources in UM cell lines including UMM66; assay type: cell-based; conditions: Homo sapiens, read-out: IC50 in all UM cell lines including UMM66
[8] = Homo sapiens, read-out: UM IC50, UM cell lines, 72 h
[9] = read-out: UM IC50, UM cell lines

COc1ccc(-c2nc(N3CCOCC3)c3sc(CN(C)c4ncc(C(=O)NO)cn4)cc3n2)cn1 [Fimepinostat]
IC50 [1, 8]: ~11 nM
IC50 [2]: ~55 nM
fold higher IC50 / lower toxicity for non-cancerous cells than for UM cells [2]: 4- to 5 fold

COc1cc([C@@H]2c3cc4c(cc3[C@H](O)[C@H]3COC(=O)[C@H]23)OCO4)cc(OC)c1OC [Podofilox]
IC50 [1, 8]: ~9.36 nM

Cc1[nH]c2ccccc2c1CCNCc1ccc(/C=C/C(=O)NO)cc1 [Panobinostat]
IC50 [1, 8]: ~26 nM
IC50 [2]: ~124 nM
fold higher IC50 / lower toxicity for non-cancerous cells than for UM cells [2]: 4- to 5 fold

COc1ccc(Cn2ccc3ccc(C(=O)NO)cc32)cc1 [PCI-34051]
potency of HDAC3 / HDAC8 inhibitor [3]: neither was potent

CCS(=O)(=O)Nc1ccc(Oc2ccc(F)cc2F)c(-c2cn(C)c(=O)c3[nH]ccc23)c1 [Mivebresib]
IC50 [1, 8]: ~125 nM
metastases detected in organs (ex vivo IVIS) ([4]; femur, spinal cord): prevented the development of detectable spinal cord and femur metastases
IC50 [2]: > 10000 nM
acquired drug resistance after long-term in vivo treatment [5]: No significant resistance was detected

Cucurbitacin B
IC50 [1, 9]: ~37.9 nM

CC(C)C[C@H](NC(=O)[C@H](Cc1ccccc1)NC(=O)c1cnccn1)B(O)O [Velcade]
IC50 [1, 8]: ~7.6 nM
IC50 [1, 9]: ~8 nM
IC50 [2]: ~57 nM

Cn1cc(CNCC2CCN(c3ncc(C(=O)NO)cn3)CC2)c2ccccc21 [Quisinostat]
IC50 [1, 8]: ~14 nM
survival in comparison with the vehicle group [4]: did not significantly improve survival rates
synergy with the other 16 compounds [6]: did not find significant synergy
IC50 [2]: ~118 nM
fold higher IC50 / lower toxicity for non-cancerous cells than for UM cells [2]: approximately 9 fold
acquired drug resistance after long-term in vivo treatment [5]: No significant resistance was detected

CC[C@@]1(O)C(=O)OCc2c1cc1n(c2=O)Cc2cc3ccccc3nc2-1 [(S)-(+)-Camptothecin]
IC50 ([1]; Homo sapiens, read-out: UM IC50): ~334 nM

Nc1ccn([C@@H]2O[C@H](CO)[C@@H](O)C2(F)F)c(=O)n1 [Gemcitabine]
IC50 [1, 8]: ~493 nM

Nc1cc(F)ccc1NC(=O)/C=C/c1cnn(C/C=C/c2ccccc2)c1 [RGFP966]
potency of HDAC3 / HDAC8 inhibitor [3]: neither was potent

C/C=C1\NC(=O)[C@H]2CSSCC/C=C/[C@H](CC(=O)N[C@H](C(C)C)C(=O)N2)OC(=O)[C@H](C(C)C)NC1=O [Romidepsin]
IC50 [7]: 2.4 to 5.7 nM
IC50 [1, 8]: ~3.5 nM
survival in comparison with the vehicle group [4]: did not significantly improve survival rates; also recorded: did not improve the survival rate
synergy with the other 16 compounds [6]: did not find significant synergy
acquired drug resistance after long-term in vivo treatment [5]: No significant resistance was detected
